Test results as given in ChEMBL document CHEMBL2413003, “3-Carboxamido-5-aryl-isoxazoles as new CB2 agonists for the treatment of colitis” (Bioorg Med Chem, 2013).
The source made the active and inactive calls. The rule behind the calls is not given here.

Legend:
Cannabinoid receptor 2 [1] = molecular target: T1, Cannabinoid receptor 2 (Homo sapiens, UniProt P34972); test: Displacement of [3H]-CP55,940 from human CB2 receptor expressed in CHO membranes after 1 hr by liquid scintillation counting; type: cell membranes
T1 sequence (P34972 whole entry): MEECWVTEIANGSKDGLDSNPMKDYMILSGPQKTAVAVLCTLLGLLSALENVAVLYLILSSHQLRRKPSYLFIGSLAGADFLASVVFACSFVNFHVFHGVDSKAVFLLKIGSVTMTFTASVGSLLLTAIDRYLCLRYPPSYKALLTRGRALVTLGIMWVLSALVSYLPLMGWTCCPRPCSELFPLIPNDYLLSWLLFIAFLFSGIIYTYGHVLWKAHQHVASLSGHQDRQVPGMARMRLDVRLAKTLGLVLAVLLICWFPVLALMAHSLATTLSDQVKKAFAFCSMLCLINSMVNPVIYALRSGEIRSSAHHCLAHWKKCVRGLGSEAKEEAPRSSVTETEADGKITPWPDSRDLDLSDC
Outline: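 0.5 nM [3H]-CP-55,940 on 6 µg hCB2-CHO membranes in 20 mM Hepes, 5 mM MgCl2, 1 mM EDTA, 0.3% BSA, pH 7.4, 1 h at 30 °C. Filtered over GF/C and counted by scintillation. Nonspecific binding with 5 µM (R)-(+)-WIN 55,212-2; DMSO <0.1%. Screened first at 10 µM; Ki by nonlinear regression of competition curves where displacement >60%; ≥4 experiments in duplicate.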

Cannabinoid receptor 2 [2] = molecular target: T1, Cannabinoid receptor 2; test: Agonist activity at human CB2 receptor expressed in CHO membranes assessed as [35S]-GTPgammaS binding after 1 hr; type: functional, cell membranes
Outline: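 hCB2-CHO membranes (10 µg protein) in 20 mM Hepes, 10 mM MgCl2, 100 mM NaCl, 0.1% BSA, pH 7.4, with 30 µM GDP. Started with 0.1 nM [35S]-GTPγS (final) and run 1 h at 30 °C, then filtered and counted. Nonspecific binding taken with 100 µM Gpp(NH)p; basal activity set at 100%. EC50 and Emax by nonlinear regression, ≥4 experiments in duplicate.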

Homo sapiens = species on record: Homo sapiens; test: Selectivity ratio of Ki for human CB1 receptor expressed in CHO membranes to Ki for human CB2 receptor expressed in CHO membranes; type: cell membranes
HT-29 = test: Antiproliferative activity against human HT-29 cells at 10 uM after 72 hrs by MTS assay; type: cell-based; conditions: ht-29, 72 h
Outline: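 HT29 cells grown in DMEM-Glutamax with 10% FBS and penicillin/streptomycin, 37 °C, 5% CO2. Plated at 3000 cells/well in triplicate, left 24 h, then exposed to 10 µM compound (<0.1% DMSO) for 72 h. Growth read by colorimetric MTS reduction to formazan, given as % proliferation inhibition; ≥4 experiments in duplicate.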

Cannabinoid receptor 1 = Cannabinoid receptor 1 (Homo sapiens, UniProt P21554); test: Displacement of [3H]-SR141716A from human CB1 receptor expressed in CHO membranes after 1 hr by liquid scintillation counting; type: cell membranes
Sequence of Cannabinoid receptor 1 (P21554 whole entry, looked up): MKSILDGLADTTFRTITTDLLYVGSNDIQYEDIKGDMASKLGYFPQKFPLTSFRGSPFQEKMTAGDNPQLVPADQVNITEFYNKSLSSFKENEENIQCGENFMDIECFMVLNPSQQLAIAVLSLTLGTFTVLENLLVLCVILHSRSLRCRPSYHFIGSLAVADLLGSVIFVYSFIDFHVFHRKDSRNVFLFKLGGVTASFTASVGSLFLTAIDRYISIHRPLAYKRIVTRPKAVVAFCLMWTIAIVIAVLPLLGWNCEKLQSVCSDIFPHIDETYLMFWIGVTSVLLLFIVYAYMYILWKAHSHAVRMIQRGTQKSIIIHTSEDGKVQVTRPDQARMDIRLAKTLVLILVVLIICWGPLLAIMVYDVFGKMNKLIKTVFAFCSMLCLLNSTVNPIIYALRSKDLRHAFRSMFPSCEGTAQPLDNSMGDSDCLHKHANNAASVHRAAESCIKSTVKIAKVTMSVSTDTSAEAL

Mus musculus [3] = test: Anticolitis activity in DSS-induced acute colitis C57/Bl6 mouse model assessed as reduction in ratio of Kc mRNA to POLR2A mRNA level at 10 mg/kg, ip qd for 7 days measured after 7 days by RT-PCR analysis (reference value: 68.9 +/-9.8 no unit ); type: functional; conditions: route intraperitoneal
Mus musculus [4] = test: Anticolitis activity in DSS-induced acute colitis C57/Bl6 mouse model assessed as reduction in disease activity index at 10 mg/kg, ip qd for 7 days measured after 7 days relative to vehicle-treated control; type: functional, organism-based; parameters: dose 10 mg/kg
Mus musculus [5] = test: Anticolitis activity in DSS-induced acute colitis C57/Bl6 mouse model assessed as effect on TNF-alpha levels at 10 mg/kg, ip qd for 7 days measured after 7 days by RT-PCR analysis relative to vehicle-treated control; type: functional, organism-based; parameters: dose 10 mg/kg
Mus musculus [6] = test: Anticolitis activity in DSS-induced acute colitis C57/Bl6 mouse model assessed as reduction in ratio of IL-1beta mRNA to POLR2A mRNA level at 10 mg/kg, ip qd for 7 days measured after 7 days by RT-PCR analysis (reference value: 105.1 +/-17.0 no unit ); type: functional; conditions: route intraperitoneal
Mus musculus [7] = test: Anticolitis activity in DSS-induced acute colitis C57/Bl6 mouse model assessed as increase in colon length at 10 mg/kg, ip qd for 7 days measured after 7 days (reference value: 4.6 +/- 0.2 cm); type: functional; conditions: route intraperitoneal
Mus musculus [8] = test: Anticolitis activity in DSS-induced acute colitis C57/Bl6 mouse model assessed as reduction in colon inflammation at 10 mg/kg, ip qd for 7 days measured after 7 days by histological analysis relative to vehicle-treated control; type: functional, organism-based; parameters: dose 10 mg/kg
Outline: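 In DSS-colitic male C57BL6 mice given 10 mg/kg ip daily for 7 days in cyclodextrin vehicle, May-Grünwald-Giemsa-stained distal colon sections were scored for inflammatory infiltrate (0–3) and tissue damage (0–3), n = 10.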

Mus musculus [9] = test: Toxicity in DSS-induced acute colitis C57/Bl6 mouse model assessed as rovert reactions at 10 mg/kg, ip qd for 7 days measured after 7 days; type: organism-based; parameters: dose 10 mg/kg, route intraperitoneal; conditions: in vivo, 168 h
Mus musculus [10] = test: Anticolitis activity in DSS-induced acute colitis C57/Bl6 mouse model assessed as change in body weight at 10 mg/kg, ip qd for 7 days measured after 7 days (reference value: 83.1 +/- 2.2 %); type: functional; conditions: route intraperitoneal

Compound: CCCCCOc1ccc(-c2cc(C(=O)NC34CC5CC(CC(C5)C3)C4)no2)cc1
- Ki (Cannabinoid receptor 2 [1]): > 1000 nM

Compound: CCCCCOc1ccccc1-c1cc(C(=O)NC2CCCCCCC2)no1
- EC50 (Cannabinoid receptor 2 [2]): 1.8 nM
- Ki (Cannabinoid receptor 2 [1]): 73.5 nM
- Ratio Ki (Homo sapiens): > 40
- Activity (HT-29): 17%
- Ki (Cannabinoid receptor 1): > 3 µM

Compound: CCCCCOc1ccccc1-c1cc(C(=O)NC2CCCC2)no1
- EC50 (Cannabinoid receptor 2 [2]): 2.1 nM
- Ki (Cannabinoid receptor 2 [1]): 60.9 nM
- Ratio Ki (Homo sapiens): > 16
- Activity (HT-29): 13%
- Ki (Cannabinoid receptor 1): > 1 µM

Compound: CCCCCOc1ccccc1-c1cc(C(=O)NC2CCCCCC2)no1
- Ratio (Mus musculus [3]): 12.3
- EC50 (Cannabinoid receptor 2 [2]): 11.1 nM
- Ki (Cannabinoid receptor 2 [1]): 60.8 nM
- Activity (Mus musculus [4]): Active
- Ratio Ki (Homo sapiens): > 49
- Activity (Mus musculus [5]): inactive
- Activity (HT-29): 34%
- Ratio (Mus musculus [6]): 13.2
- Activity (Mus musculus [7]): 5.4 cm
- Activity (Mus musculus [8]): Active
- Ki (Cannabinoid receptor 1): > 3 µM
- Activity (Mus musculus [9]): Non-toxic
- Activity (Mus musculus [10]): 91.8%

Compound: CCCCCOc1ccccc1-c1cc(C(=O)Nc2ccccc2)no1
- Ki (Cannabinoid receptor 2 [1]): > 1000 nM

Compound: CCCCCOc1ccccc1-c1cc(C(=O)NN2CCCCC2)no1
- Ki (Cannabinoid receptor 2 [1]): 600 nM

Compound: CCCCCOc1cccc(-c2cc(C(=O)NC34CC5CC(CC(C5)C3)C4)no2)c1
- Ki (Cannabinoid receptor 2 [1]): > 1000 nM

Compound: CCCCCOc1ccccc1-c1cc(C(=O)Nc2nnc(C)s2)no1
- Ki (Cannabinoid receptor 2 [1]): > 3000 nM

Compound: CCOc1ccccc1-c1cc(C(=O)NC23CC4CC(CC(C4)C2)C3)no1
- Ki (Cannabinoid receptor 2 [1]): > 1000 nM

Compound: CCCCCOc1ccccc1-c1cc(C(=O)NC23CC4CC(CC(C4)C2)C3)no1
- EC50 (Cannabinoid receptor 2 [2]): 2.9 nM
- Ki (Cannabinoid receptor 2 [1]): 36 nM
- Ratio Ki (Homo sapiens): > 83
- Activity (HT-29): 0%
- Ki (Cannabinoid receptor 1): > 3 µM

Compound: CCCOc1ccccc1-c1cc(C(=O)NC23CC4CC(CC(C4)C2)C3)no1
- EC50 (Cannabinoid receptor 2 [2]): 2.21 nM
- Ki (Cannabinoid receptor 2 [1]): 79.6 nM
- Ratio Ki (Homo sapiens): > 12
- Activity (HT-29): 8%
- Ki (Cannabinoid receptor 1): > 1 µM

Compound: CCCCCCOc1ccccc1-c1cc(C(=O)NC23CC4CC(CC(C4)C2)C3)no1
- EC50 (Cannabinoid receptor 2 [2]): 3.4 nM
- Ki (Cannabinoid receptor 2 [1]): 30.5 nM
- Ratio Ki (Homo sapiens): > 98
- Activity (HT-29): 17%
- Ki (Cannabinoid receptor 1): > 3 µM

Compound: CCCCCOc1ccccc1-c1cc(C(=O)NC2CC2)no1
- Ki (Cannabinoid receptor 2 [1]): > 1000 nM

Compound: CCCCCOc1ccccc1-c1cc(C(=O)NC23CC4CC(CC2C4)C3)no1
- Ratio (Mus musculus [3]): 11.5
- EC50 (Cannabinoid receptor 2 [2]): 4.8 nM
- Ki (Cannabinoid receptor 2 [1]): 9 nM
- Activity (Mus musculus [4]): Active
- Ratio Ki (Homo sapiens): > 111
- Activity (Mus musculus [5]): inactive
- Activity (HT-29): 20%
- Ratio (Mus musculus [6]): 19.9
- Activity (Mus musculus [7]): 5.6 cm
- Activity (Mus musculus [8]): Active
- Ki (Cannabinoid receptor 1): > 1 µM
- Activity (Mus musculus [9]): Non-toxic
- Activity (Mus musculus [10]): 92.8%

Compound: CCCCCOc1ccccc1-c1cc(C(=O)NC2C3CC4CC(C3)CC2C4)no1 (stereo unspecified)
- EC50 (Cannabinoid receptor 2 [2]): 14.8 nM
- Ki (Cannabinoid receptor 2 [1]): 60.1 nM
- Ratio Ki (Homo sapiens): > 49
- Activity (HT-29): 0%
- Ki (Cannabinoid receptor 1): > 3 µM

Compound: CCCCCCCCOc1ccccc1-c1cc(C(=O)NC23CC4CC(CC(C4)C2)C3)no1
- Ki (Cannabinoid receptor 2 [1]): > 1000 nM

Compound: CCCCCCCOc1ccccc1-c1cc(C(=O)NC23CC4CC(CC(C4)C2)C3)no1
- Ki (Cannabinoid receptor 2 [1]): > 1000 nM

Compound: CCCCCOc1ccccc1-c1cc(C(=O)NCc2ccccc2)no1
- Ki (Cannabinoid receptor 2 [1]): > 3000 nM

Compound: CCCCCOc1ccccc1-c1cc(C(=O)Nc2cccc3ccccc23)no1
- Ki (Cannabinoid receptor 2 [1]): > 1000 nM

Compound: CCCCOc1ccccc1-c1cc(C(=O)NC23CC4CC(CC(C4)C2)C3)no1
- EC50 (Cannabinoid receptor 2 [2]): 2.88 nM
- Ki (Cannabinoid receptor 2 [1]): 369 nM
- Ratio Ki (Homo sapiens): > 8
- Activity (HT-29): 2%
- Ki (Cannabinoid receptor 1): > 3 µM

Compound: O=C(NC1C2CC3CC(C2)CC1C3)c1cc(-c2ccccc2)on1 (stereo unspecified)
- Ki (Cannabinoid receptor 2 [1]): > 1000 nM

Compound: CCCCCOc1ccccc1-c1cc(C(=O)NC2CCC2)no1
- EC50 (Cannabinoid receptor 2 [2]): 4.4 nM
- Ki (Cannabinoid receptor 2 [1]): 412 nM
- Ratio Ki (Homo sapiens): > 2
- Activity (HT-29): 46%
- Ki (Cannabinoid receptor 1): > 1 µM

Compound: COc1ccccc1-c1cc(C(=O)NC23CC4CC(CC(C4)C2)C3)no1
- EC50 (Cannabinoid receptor 2 [2]): 2.56 nM
- Ki (Cannabinoid receptor 2 [1]): 70.1 nM
- Ratio Ki (Homo sapiens): > 42
- Ki (Cannabinoid receptor 1): > 3 µM

Compound: O=C(NCC12CC3CC(CC(C3)C1)C2)c1cc(-c2ccccc2)on1
- Ki (Cannabinoid receptor 2 [1]): > 1000 nM

Compound: O=C(NC12CC3CC(CC(C3)C1)C2)c1cc(-c2ccccc2)on1
- Ki (Cannabinoid receptor 2 [1]): > 1000 nM

Compound: CCCCCOc1ccccc1-c1cc(C(=O)N(CC(C)C)CC(C)C)no1
- Ki (Cannabinoid receptor 2 [1]): 22.1 nM
- Ki (Cannabinoid receptor 1): 0.033 µM

Compound: CCCCCOc1ccccc1-c1cc(C(=O)NC2CCCCC2)no1
- EC50 (Cannabinoid receptor 2 [2]): 1.9 nM
- Ki (Cannabinoid receptor 2 [1]): 22.8 nM
- Ratio Ki (Homo sapiens): > 131
- Activity (HT-29): 37%
- Ki (Cannabinoid receptor 1): > 3 µM
